According to ChEMBL document CHEMBL1134325, “Diaminoindanes as microsomal triglyceride transfer protein inhibitors” (J Med Chem, 2001):
pIC50: −log10 of the molar value.

Experiments:
Rattus norvegicus [1] = test: Inhibition of plasma triglycerides in normolipidemic rats after 6 h of […] mg/kg oral dosing; no significant change; format: functional, organism-based; design: dose 50 mg/kg
Rattus norvegicus [2] = test: Inhibition of total cholesterol in normolipidemic rats after 24 hr of 50 mg/kg oral dosing; no significant change; format: functional, organism-based; design: dose 50 mg/kg
In short: (§1)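 Overnight-fasted normolipidemic rats received a single oral dose in cornstarch vehicle. Blood was drawn at 2, 6 and 24 h post-dose and assayed for triglycerides and total cholesterol, with free access to food after the 6 h sample. Value is mean percent inhibition versus a separate vehicle-treated group, unpaired t test p < 0.05, NS = no significant change, N = 6.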

Rattus norvegicus [3] = test: Inhibition of total cholesterol in normolipidemic rats after 2 hr of 50 mg/kg oral dosing; no significant change; format: functional, organism-based; design: dose 50 mg/kg; in short: as §1
Rattus norvegicus [4] = test: Inhibition of total cholesterol in normolipidemic rats after 6 h of […] mg/kg oral dosing; no significant change; format: functional, organism-based; design: dose 50 mg/kg
[5] = target: T1, Microsomal triglyceride transfer protein large subunit (Homo sapiens, UniProt P55157); test: In vitro inhibitory activity against MTP using MTP transfer assay
T1 sequence (P55157 whole entry): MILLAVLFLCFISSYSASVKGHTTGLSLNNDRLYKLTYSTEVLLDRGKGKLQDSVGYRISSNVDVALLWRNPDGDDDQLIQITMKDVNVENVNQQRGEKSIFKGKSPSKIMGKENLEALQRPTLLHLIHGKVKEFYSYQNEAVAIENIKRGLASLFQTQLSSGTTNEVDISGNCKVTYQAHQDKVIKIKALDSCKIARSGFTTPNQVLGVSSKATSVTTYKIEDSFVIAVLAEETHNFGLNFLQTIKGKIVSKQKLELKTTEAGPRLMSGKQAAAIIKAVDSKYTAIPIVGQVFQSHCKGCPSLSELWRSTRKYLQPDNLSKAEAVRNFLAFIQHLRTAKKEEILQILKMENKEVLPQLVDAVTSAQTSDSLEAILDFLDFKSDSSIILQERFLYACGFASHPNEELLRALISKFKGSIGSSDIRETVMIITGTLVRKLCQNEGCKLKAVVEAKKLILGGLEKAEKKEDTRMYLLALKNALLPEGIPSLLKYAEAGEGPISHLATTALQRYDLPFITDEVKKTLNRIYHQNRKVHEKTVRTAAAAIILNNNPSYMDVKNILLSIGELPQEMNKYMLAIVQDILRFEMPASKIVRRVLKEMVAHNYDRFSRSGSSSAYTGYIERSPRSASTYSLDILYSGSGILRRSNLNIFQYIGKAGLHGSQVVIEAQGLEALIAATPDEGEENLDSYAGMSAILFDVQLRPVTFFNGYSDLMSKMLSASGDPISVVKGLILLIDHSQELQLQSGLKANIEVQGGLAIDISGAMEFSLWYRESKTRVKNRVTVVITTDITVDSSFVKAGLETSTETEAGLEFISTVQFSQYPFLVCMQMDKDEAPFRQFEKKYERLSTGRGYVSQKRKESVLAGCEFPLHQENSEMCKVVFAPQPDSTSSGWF

Rattus norvegicus [6] = test: Inhibition of plasma triglycerides in normolipidemic rats after 2 hr of 50 mg/kg oral dosing; format: functional; in short: as §1
Rattus norvegicus [7] = test: Inhibition of plasma triglycerides in normolipidemic rats after 24 h of 50 mg/kg oral dosing; no significant change; format: functional, organism-based; design: dose 50 mg/kg; in short: as §1
Rattus norvegicus [8] = test: Inhibition of plasma triglycerides in normolipidemic rats after 6 hr of 50 mg/kg oral dosing; format: functional; in short: as §1
Rattus norvegicus [9] = test: Inhibition of total cholesterol in normolipidemic rats after 6 hr of 50 mg/kg oral dosing; format: functional; in short: as §1
Rattus norvegicus [10] = test: Inhibition of total cholesterol in normolipidemic rats after 2 hr of 50 mg/kg oral dosing; format: functional; in short: as §1
Rattus norvegicus [11] = test: Inhibition of total cholesterol in normolipidemic rats after 24 hr of 50 mg/kg oral dosing; format: functional; in short: as §1
Rattus norvegicus [12] = test: Inhibition of plasma triglycerides in normolipidemic rats after 24 hr of 50 mg/kg oral dosing; format: functional; in short: as §1

## COC(=O)NCC1Cc2ccc(NC(=O)c3cccc(C)c3-c3ccc(C(F)(F)F)cc3)cc2C1 (configuration not stated)
Rattus norvegicus [1]
  NS: no significant change
Rattus norvegicus [2]
  NS: no significant change
Rattus norvegicus [3]
  NS: no significant change
Rattus norvegicus [4]
  NS: no significant change
[5]
  pIC50: 7.62
Rattus norvegicus [6]
  Reduction: 49%
Rattus norvegicus [7]
  NS: no significant change

## Cc1cccc(C(=O)Nc2ccc3c(c2)CC(NS(=O)(=O)c2ccccc2)C3)c1-c1ccc(C#N)cc1 (configuration not stated)
[5]
  pIC50: 6.92

## Cc1cccc(C(=O)Nc2ccc3c(c2)CC(NS(=O)(=O)c2cccs2)C3)c1-c1ccc(F)cc1 (configuration not stated)
[5]
  pIC50: 7.30

## COC(=O)NCC1Cc2ccc(NC(=O)c3cccc(C)c3-c3ccc(Cl)cc3)cc2C1 (configuration not stated)
[5]
  pIC50: 7.00

## Cc1cccc(C(=O)Nc2ccc3c(c2)CCC(NS(C)(=O)=O)CC3)c1-c1ccc(Cl)cc1 (configuration not stated)
[5]
  pIC50: 7.05

## Cc1cccc(C(=O)Nc2ccc3c(c2)CCC(NS(C)(=O)=O)CC3)c1-c1ccc(C(F)(F)F)cc1 (configuration not stated)
Rattus norvegicus [8]
  Reduction: 53%
Rattus norvegicus [9]
  Reduction: 41%
[5]
  pIC50: 7.10
Rattus norvegicus [10]
  Reduction: 29%
Rattus norvegicus [6]
  Reduction: 81%
Rattus norvegicus [7]
  NS: no significant change
Rattus norvegicus [11]
  Reduction: 17%

## Cc1cccc(C(=O)Nc2ccc3c(c2)C[C@@H](NS(C)(=O)=O)C3)c1-c1ccc(C(F)(F)F)cc1
Rattus norvegicus [2]
  NS: no significant change
Rattus norvegicus [8]
  Reduction: 33%
Rattus norvegicus [9]
  Reduction: 15%
[5]
  pIC50: 6.69
Rattus norvegicus [10]
  Reduction: 12%
Rattus norvegicus [6]
  Reduction: 33%
Rattus norvegicus [7]
  NS: no significant change

## COC(=O)N[C@H]1Cc2ccc(NC(=O)c3cc(C(F)(F)F)ccc3-c3ccc(C(F)(F)F)cc3)cc2C1
[5]
  pIC50: 6.39

## COC(=O)NC1CCc2ccc(NC(=O)c3cccc(C)c3-c3ccc(Cl)cc3)cc2CC1 (configuration not stated)
[5]
  pIC50: 7.10

## O=C(Nc1ccc2c(c1)CC(NCc1ccccc1)C2)c1ccccc1-c1ccc(C(F)(F)F)cc1 (configuration not stated)
[5]
  pIC50: 5.32

## COC(=O)NC1CCc2ccc(NC(=O)c3cc(C)cc(C)c3-c3ccc(C(F)(F)F)cc3)cc2CC1 (configuration not stated)
Rattus norvegicus [8]
  Reduction: 44%
Rattus norvegicus [9]
  Reduction: 21%
[5]
  pIC50: 7.70
Rattus norvegicus [10]
  Reduction: 17%
Rattus norvegicus [12]
  Reduction: 36%
Rattus norvegicus [6]
  Reduction: 73%
Rattus norvegicus [11]
  Reduction: 22%

## COC(=O)N[C@H]1Cc2ccc(NC(=O)c3cc(C)cc(C)c3-c3ccc(C(F)(F)F)cc3)cc2C1
[5]
  pIC50: 7.15

## CN(C)C(=O)NC1Cc2ccc(NC(=O)c3ccccc3-c3ccc(C(F)(F)F)cc3)cc2C1 (configuration not stated)
[5]
  pIC50: 7.10

## COC(=O)NCC1Cc2ccc(NC(=O)c3cc(C)cc(C)c3-c3ccc(C(F)(F)F)cc3)cc2C1 (configuration not stated)
[5]
  pIC50: 7.40

## COC(=O)N[C@@H]1Cc2ccc(NC(=O)c3cc(C)cc(C)c3-c3ccc(C(F)(F)F)cc3)cc2C1
[5]
  pIC50: 7.05

## COC(=O)NC1Cc2ccc(NC(=O)c3cc(C)cc(C)c3-c3ccc(Cl)cc3)cc2C1 (configuration not stated)
[5]
  pIC50: 6.92

## Cc1cc(C)c(-c2ccc(C(F)(F)F)cc2)c(C(=O)Nc2ccc3c(c2)C[C@@H](NS(=O)(=O)c2cccs2)C3)c1
Rattus norvegicus [2]
  NS: no significant change
Rattus norvegicus [8]
  Reduction: 68%
Rattus norvegicus [9]
  Reduction: 46%
[5]
  pIC50: 6.74
Rattus norvegicus [10]
  Reduction: 33%
Rattus norvegicus [6]
  Reduction: 79%
Rattus norvegicus [7]
  NS: no significant change

## Cc1cccc(C(=O)Nc2ccc3c(c2)CC(CNS(C)(=O)=O)C3)c1-c1ccc(Cl)cc1 (configuration not stated)
[5]
  pIC50: 6.30

## Cc1ccc(-c2c(C)cccc2C(=O)Nc2ccc3c(c2)CC(NS(=O)(=O)c2ccccc2)C3)cc1 (configuration not stated)
[5]
  pIC50: 7.03

## Cc1cccc(C(=O)Nc2ccc3c(c2)CC(NS(=O)(=O)c2ccccc2)C3)c1-c1ccc(F)cc1 (configuration not stated)
[5]
  pIC50: 6.62

## Cc1cccc(C(=O)Nc2ccc3c(c2)CC(CNS(C)(=O)=O)C3)c1-c1ccc(C(F)(F)F)cc1 (configuration not stated)
[5]
  pIC50: 6.82

## Cc1cc(C)c(-c2ccc(C(F)(F)F)cc2)c(C(=O)Nc2ccc3c(c2)C[C@H](NS(=O)(=O)c2cccs2)C3)c1
Rattus norvegicus [8]
  Reduction: 48%
Rattus norvegicus [9]
  Reduction: 34%
[5]
  pIC50: 7.70
Rattus norvegicus [10]
  Reduction: 21%
Rattus norvegicus [12]
  Reduction: 46%
Rattus norvegicus [6]
  Reduction: 77%
Rattus norvegicus [11]
  Reduction: 47%

## Cc1cccc(C(=O)Nc2ccc3c(c2)CC(CNS(=O)(=O)c2cccs2)C3)c1-c1ccc(C(F)(F)F)cc1 (configuration not stated)
[5]
  pIC50: 7.85

## CS(=O)(=O)NC1Cc2ccc(NC(=O)c3ccccc3-c3ccc(C(F)(F)F)cc3)cc2C1 (configuration not stated)
[5]
  pIC50: 6.92

## Cc1cccc(C(=O)Nc2ccc3c(c2)CCC(NS(=O)(=O)c2cccs2)CC3)c1-c1ccc(C(F)(F)F)cc1 (configuration not stated)
[5]
  pIC50: 6.85

## COC(=O)NC1CCc2ccc(NC(=O)c3cccc(C)c3-c3ccc(C(F)(F)F)cc3)cc2CC1 (configuration not stated)
Rattus norvegicus [1]
  NS: no significant change
Rattus norvegicus [2]
  NS: no significant change
Rattus norvegicus [9]
  Reduction: 20%
[5]
  pIC50: 7.70
Rattus norvegicus [10]
  Reduction: 20%
Rattus norvegicus [6]
  Reduction: 39%
Rattus norvegicus [7]
  NS: no significant change

## Cc1cccc(C(=O)Nc2ccc3c(c2)CC(NS(=O)(=O)c2ccccc2)C3)c1-c1ccc(Cl)cc1 (configuration not stated)
[5]
  pIC50: 7.00

## Cc1cccc(C(=O)Nc2ccc3c(c2)CC(NS(C)(=O)=O)C3)c1-c1ccc(F)cc1 (configuration not stated)
[5]
  pIC50: 6.77

## O=C(NC1Cc2ccc(NC(=O)c3ccccc3-c3ccc(C(F)(F)F)cc3)cc2C1)c1ccccc1 (configuration not stated)
[5]
  pIC50: < 6.00

## COc1cccc(C(=O)Nc2ccc3c(c2)CC(NS(C)(=O)=O)C3)c1-c1ccc(Cl)cc1 (configuration not stated)
[5]
  pIC50: 7.15

## CC(=O)NC1Cc2ccc(NC(=O)c3ccccc3-c3ccc(C(F)(F)F)cc3)cc2C1 (configuration not stated)
[5]
  pIC50: 7.10

## COC(=O)N[C@H]1Cc2ccc(NC(=O)c3cccc(C(F)(F)F)c3-c3ccc(C(F)(F)F)cc3)cc2C1
[5]
  pIC50: 7.30

## O=C(Nc1ccc2c(c1)CC(NS(=O)(=O)c1ccccc1)C2)c1ccccc1-c1ccccc1 (configuration not stated)
[5]
  pIC50: 6.15

## O=C(Nc1ccc2c(c1)CC(NS(=O)(=O)c1ccccc1)C2)c1ccccc1-c1ccc(C(F)(F)F)cc1 (configuration not stated)
Rattus norvegicus [2]
  NS: no significant change
Rattus norvegicus [8]
  Reduction: 30%
Rattus norvegicus [4]
  NS: no significant change
[5]
  pIC50: 6.98
Rattus norvegicus [10]
  Reduction: 21%
Rattus norvegicus [6]
  Reduction: 57%
Rattus norvegicus [7]
  NS: no significant change

## Cc1cccc(C(=O)Nc2ccc3c(c2)CC(NS(C)(=O)=O)C3)c1-c1ccc(Cl)cc1 (configuration not stated)
[5]
  pIC50: 7.00

## COC(=O)N[C@@H]1Cc2ccc(NC(=O)c3ccccc3-c3ccc(C(F)(F)F)cc3)cc2C1
[5]
  pIC50: 6.96

## COc1cccc(C(=O)Nc2ccc3c(c2)CC(NS(=O)(=O)c2ccccc2)C3)c1-c1ccc(Cl)cc1 (configuration not stated)
[5]
  pIC50: 6.96

## Cc1cccc(C(=O)Nc2ccc3c(c2)C[C@H](NS(C)(=O)=O)C3)c1-c1ccc(C(F)(F)F)cc1
Rattus norvegicus [2]
  NS: no significant change
Rattus norvegicus [8]
  Reduction: 68%
Rattus norvegicus [9]
  Reduction: 42%
[5]
  pIC50: 7.47
Rattus norvegicus [10]
  Reduction: 27%
Rattus norvegicus [6]
  Reduction: 74%
Rattus norvegicus [7]
  NS: no significant change

## Cc1cccc(C(=O)Nc2ccc3c(c2)CC(NS(=O)(=O)c2cccs2)C3)c1-c1ccc(Cl)cc1 (configuration not stated)
[5]
  pIC50: 6.92

## COC(=O)N1CCN([C@@H]2Cc3ccc(NC(=O)c4cccc(C)c4-c4ccc(C(F)(F)F)cc4)cc3C2)CC1
Rattus norvegicus [1]
  NS: no significant change
Rattus norvegicus [2]
  NS: no significant change
Rattus norvegicus [9]
  Reduction: 20%
[5]
  pIC50: 6.00
Rattus norvegicus [10]
  Reduction: 23%
Rattus norvegicus [6]
  Reduction: 58%
Rattus norvegicus [7]
  NS: no significant change

## COC(=O)N[C@H]1Cc2ccc(NC(=O)c3ccccc3-c3ccc(C(F)(F)F)cc3)cc2C1
Rattus norvegicus [2]
  NS: no significant change
Rattus norvegicus [8]
  Reduction: 74%
Rattus norvegicus [9]
  Reduction: 39%
[5]
  pIC50: 7.17
Rattus norvegicus [10]
  Reduction: 20%
Rattus norvegicus [6]
  Reduction: 69%
Rattus norvegicus [7]
  NS: no significant change
